Measurements as given in ChEMBL document CHEMBL1150811, “New modified eremophilanes from the roots of Psacalium radulifolium” (J Nat Prod, 2001).
Converted amounts (≈) assume the structure as drawn.

Key:
[1] = system: Pseudomonas aeruginosa; assay: Antimicrobial activity against Pseudomonas aeruginosa ATCC 27853; assay type: functional
Summary of the method: (§1)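 Agar dilution: each natural product suspended in 10% DMSO and added at various concentrations to melted agar in Petri dishes; plates incubated 24 h at 37 °C; gentamicin and nystatin as reference standards; run in duplicate.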

[2] = system: Proteus mirabilis; assay: Antimicrobial activity against Proteus mirabilis ATCC 12453; assay type: functional; summary of the method: as §1
[3] = system: Escherichia coli; assay: Antimicrobial activity against Escherichia coli ATCC 8937; assay type: functional; summary of the method: as §1
[4] = system: Artemia salina; assay: Toxicity against Artemia salina; assay type: organism-based; settings: in vivo
[5] = system: Staphylococcus aureus; assay: Antimicrobial activity against Staphylococcus aureus ATCC 6358
[6] = system: Candida albicans; assay: Antimicrobial activity against Candida albicans ATCC 10231; assay type: functional; summary of the method: as §1

Compound	MIC [1]	MIC [2]	MIC [3]	LD50 [4]	MIC [5]	MIC [6]
Cc1coc2c1C(C)(O)C1=C(CCC[C@@H]1C)C2=O (mixture of isomers) [cacalone/epi-cacalone]	> 1000 µg/mL	> 1000 µg/mL	> 1000 µg/mL	269 ppm	250 µg/mL	> 1000 µg/mL
C/C=C\C(=O)O[C@@H]1c2c(C)coc2C(=O)C2=CCC[C@H](C)[C@]21C [NEOADENOSTYLONE]	> 400 µg/mL		> 400 µg/mL	21.7 ppm	> 400 µg/mL	> 400 µg/mL
Cc1coc2c(O)c3c(c(Cc4oc5c(O)c6c(c(C)c5c4C)[C@@H](C)CCC6)c12)[C@@H](C)CCC3 [ADENOSTIN A]	> 400 µg/mL		> 400 µg/mL	230 ppm	50 µg/mL (≈ 109 µM)	> 400 µg/mL
Cc1coc2c(O)c3c(c(C)c12)[C@@H](C)CCC3 [CACALOL]	> 400 µg/mL	12 µg/mL (≈ 52.1 µM)	25 µg/mL (≈ 109 µM)	12 ppm	12 µg/mL (≈ 52.1 µM)	12 µg/mL (≈ 52.1 µM)
C[C@H]1CCCc2c(O)c(O)c3c(c21)COC(=O)C3(C)O (mixture of isomers)	> 400 µg/mL		> 400 µg/mL	230 ppm	200 µg/mL	> 400 µg/mL
COc1c2c(c(C)c3c1OC(=O)[C@@]3(C)O)[C@@H](C)CCC2 [RADULIFOLIN B]	> 400 µg/mL		> 400 µg/mL	52.5 ppm	100 µg/mL (≈ 362 µM)	> 400 µg/mL
COc1c2c(c(C)c3c(C)coc13)[C@@H](C)CC=C2	> 400 µg/mL	> 400 µg/mL	> 400 µg/mL	> 1000 ppm	400 µg/mL (≈ 1650 µM)	> 400 µg/mL
CC(=O)O[C@@H]1c2c(C)coc2C(=O)C2=CCC[C@H](C)[C@]21C [DECOMPOSTIN]	> 400 µg/mL	> 400 µg/mL	> 400 µg/mL	> 1000 ppm	> 400 µg/mL	> 400 µg/mL
